For one test, the target named is Delta-type opioid receptor (Mus musculus) (UniProt P32300). The test can be described thus: Inhibition of DADLE binding to Opioid receptor delta 1 of mouse vas deferens. A digest of the protocol: (§1)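 Electrically stimulated smooth muscle: guinea pig ileal longitudinal muscle with morphine or ethylketazocine, mouse vas deferens with DADLE. Antagonist 100 nM incubated 15 min (30 min in footnoted cases) before agonist. IC50 ratio = agonist IC50 with antagonist divided by control IC50 in the same preparation; mean ± SEM, n shown.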
Chain of Delta-type opioid receptor (Mus musculus) (P32300 whole entry): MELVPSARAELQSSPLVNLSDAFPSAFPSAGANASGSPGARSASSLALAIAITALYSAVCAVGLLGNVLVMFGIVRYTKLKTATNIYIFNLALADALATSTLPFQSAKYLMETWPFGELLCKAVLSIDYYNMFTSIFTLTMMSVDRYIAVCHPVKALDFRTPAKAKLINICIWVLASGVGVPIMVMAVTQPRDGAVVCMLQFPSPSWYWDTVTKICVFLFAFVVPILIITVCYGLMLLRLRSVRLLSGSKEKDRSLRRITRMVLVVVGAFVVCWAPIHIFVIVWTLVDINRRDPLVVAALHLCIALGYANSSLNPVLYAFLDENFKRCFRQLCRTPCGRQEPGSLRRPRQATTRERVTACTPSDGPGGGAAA
Chain of Mu-type opioid receptor (Cavia porcellus) (P97266 whole entry): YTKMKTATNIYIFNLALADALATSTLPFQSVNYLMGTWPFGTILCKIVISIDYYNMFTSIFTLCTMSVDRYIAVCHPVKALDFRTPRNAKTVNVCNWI
Chain of Kappa-type opioid receptor (Cavia porcellus) (P41144 whole entry): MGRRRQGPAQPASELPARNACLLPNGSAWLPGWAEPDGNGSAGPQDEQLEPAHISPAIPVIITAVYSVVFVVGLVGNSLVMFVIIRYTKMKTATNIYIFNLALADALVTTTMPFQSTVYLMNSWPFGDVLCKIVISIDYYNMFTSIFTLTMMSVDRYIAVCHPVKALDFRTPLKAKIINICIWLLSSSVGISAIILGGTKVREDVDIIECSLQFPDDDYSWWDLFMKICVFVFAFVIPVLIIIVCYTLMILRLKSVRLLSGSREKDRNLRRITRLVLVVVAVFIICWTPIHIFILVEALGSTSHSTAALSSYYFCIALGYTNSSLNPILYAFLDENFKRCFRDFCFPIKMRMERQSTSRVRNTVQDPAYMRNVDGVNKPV
Take `COc1cccc(/C=C2/C[C@@]3(O)C4Cc5ccc(O)c6c5C3(CCN4CC3CC3)[C@@H](O6)C2=O)c1` (stereo not given in full): the IC50 ratio turned out to be 18.
Still for that read-out and setting: as for `COC(=O)c1ccc(/C=C2/C[C@@]3(O)C4Cc5ccc(O)c6c5C3(CCN4CC3CC3)[C@@H](O6)C2=O)cc1` (stereo not given in full), the figure is 14.6; as for `O=C1/C(=C\c2cccc([N+](=O)[O-])c2)C[C@@]2(O)C3Cc4ccc(O)c5c4C2(CCN3CC2CC2)[C@H]1O5` (stereo not given in full), 5.18.
For `O=C1/C(=C\c2cccc(F)c2)C[C@@]2(O)C3Cc4ccc(O)c5c4C2(CCN3CC2CC2)[C@H]1O5` (stereo not given in full), the IC50 ratio came to 16.3.
As to `Cc1ccc(/C=C2/C[C@@]3(O)C4Cc5ccc(O)c6c5C3(CCN4CC3CC3)[C@@H](O6)C2=O)cc1` (stereo not given in full), the IC50 ratio turned out to be 22.3.
On to `O=C1/C(=C\c2ccc([N+](=O)[O-])cc2)C[C@@]2(O)C3Cc4ccc(O)c5c4C2(CCN3CC2CC2)[C@H]1O5` (stereo not given in full), for which the IC50 ratio was 1.9.
Take `COc1ccc(/C=C2/C[C@@]3(O)C4Cc5ccc(O)c6c5C3(CCN4CC3CC3)[C@@H](O6)C2=O)cc1` (stereo not given in full): the IC50 ratio was 5.52.

In another test the target is Kappa-type opioid receptor (Cavia porcellus) (UniProt P41144). Briefly: Inhibition of ethylketazocine binding to Opioid receptor kappa 1 of guinea pig ileal longitudinal muscle. A digest of the protocol:
as §1
On to `COc1cccc(/C=C2/C[C@@]3(O)C4Cc5ccc(O)c6c5C3(CCN4CC3CC3)[C@@H](O6)C2=O)c1` (stereo not given in full), for which the IC50 ratio is 0.95.
Same read-out and setting: as for `COC(=O)c1ccc(/C=C2/C[C@@]3(O)C4Cc5ccc(O)c6c5C3(CCN4CC3CC3)[C@@H](O6)C2=O)cc1` (stereo not given in full), the figure is 0.62.
Still for that read-out and setting: as for `O=C1/C(=C\c2cccc([N+](=O)[O-])c2)C[C@@]2(O)C3Cc4ccc(O)c5c4C2(CCN3CC2CC2)[C@H]1O5` (stereo not given in full), the figure is 0.5.
The same measure, in the same setting: next, `O=C1/C(=C\c2cccc(F)c2)C[C@@]2(O)C3Cc4ccc(O)c5c4C2(CCN3CC2CC2)[C@H]1O5` (stereo not given in full): 1.26; `Cc1ccc(/C=C2/C[C@@]3(O)C4Cc5ccc(O)c6c5C3(CCN4CC3CC3)[C@@H](O6)C2=O)cc1` (stereo not given in full): 2.45.
Consider `O=C1/C(=C\c2ccc([N+](=O)[O-])cc2)C[C@@]2(O)C3Cc4ccc(O)c5c4C2(CCN3CC2CC2)[C@H]1O5` (stereo not given in full), for which the IC50 ratio stood at 1.07.
On the same count and under the same terms, as for `COc1ccc(/C=C2/C[C@@]3(O)C4Cc5ccc(O)c6c5C3(CCN4CC3CC3)[C@@H](O6)C2=O)cc1` (stereo not given in full), the figure is 0.92.

The next test has as its target Mu-type opioid receptor (Cavia porcellus) (UniProt P97266). Briefly: Inhibition of morphine binding to Opioid receptor mu 1 of guinea pig ileal longitudinal muscle. The procedure, abridged:
as §1
Take `COc1cccc(/C=C2/C[C@@]3(O)C4Cc5ccc(O)c6c5C3(CCN4CC3CC3)[C@@H](O6)C2=O)c1` (stereo not given in full): the IC50 ratio was 6.44.
Take `COC(=O)c1ccc(/C=C2/C[C@@]3(O)C4Cc5ccc(O)c6c5C3(CCN4CC3CC3)[C@@H](O6)C2=O)cc1` (stereo not given in full): the IC50 ratio came out at 3.81.
Same read-out and setting: as for `O=C1/C(=C\c2cccc([N+](=O)[O-])c2)C[C@@]2(O)C3Cc4ccc(O)c5c4C2(CCN3CC2CC2)[C@H]1O5` (stereo not given in full), the figure is 1.15; as for `O=C1/C(=C\c2cccc(F)c2)C[C@@]2(O)C3Cc4ccc(O)c5c4C2(CCN3CC2CC2)[C@H]1O5` (stereo not given in full), 7.83.
Same read-out and setting: next, `Cc1ccc(/C=C2/C[C@@]3(O)C4Cc5ccc(O)c6c5C3(CCN4CC3CC3)[C@@H](O6)C2=O)cc1` (stereo not given in full): 7.05.
The same measure, in the same setting: as for `O=C1/C(=C\c2ccc([N+](=O)[O-])cc2)C[C@@]2(O)C3Cc4ccc(O)c5c4C2(CCN3CC2CC2)[C@H]1O5` (stereo not given in full), the figure is 4.42.
With `COc1ccc(/C=C2/C[C@@]3(O)C4Cc5ccc(O)c6c5C3(CCN4CC3CC3)[C@@H](O6)C2=O)cc1` (stereo not given in full), the IC50 ratio worked out at 3.75.

Tested on in the next test: not listed separately
The test can be described thus: Relative affinity for delta and mu receptors. A digest of the protocol: (§2)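 Selectivity ratio = DADLE IC50 ratio (MVD) divided by morphine or EK IC50 ratio (GPI), with 100 nM antagonist. Where an IC50 ratio was below or near unity, a value of 1 was used.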
In the case of `COc1cccc(/C=C2/C[C@@]3(O)C4Cc5ccc(O)c6c5C3(CCN4CC3CC3)[C@@H](O6)C2=O)c1` (stereo not given in full), the Selectivity ratio stood at 2.8.
On the same count and under the same terms, next, `COC(=O)c1ccc(/C=C2/C[C@@]3(O)C4Cc5ccc(O)c6c5C3(CCN4CC3CC3)[C@@H](O6)C2=O)cc1` (stereo not given in full): 3.8.
Still for that read-out and setting: as for `O=C1/C(=C\c2cccc([N+](=O)[O-])c2)C[C@@]2(O)C3Cc4ccc(O)c5c4C2(CCN3CC2CC2)[C@H]1O5` (stereo not given in full), the figure is 5.2; as for `O=C1/C(=C\c2cccc(F)c2)C[C@@]2(O)C3Cc4ccc(O)c5c4C2(CCN3CC2CC2)[C@H]1O5` (stereo not given in full), 2.1; as for `Cc1ccc(/C=C2/C[C@@]3(O)C4Cc5ccc(O)c6c5C3(CCN4CC3CC3)[C@@H](O6)C2=O)cc1` (stereo not given in full), 3.2.
The same measure, in the same setting: as for `O=C1/C(=C\c2ccc([N+](=O)[O-])cc2)C[C@@]2(O)C3Cc4ccc(O)c5c4C2(CCN3CC2CC2)[C@H]1O5` (stereo not given in full), the figure is 0.4.
Take `COc1ccc(/C=C2/C[C@@]3(O)C4Cc5ccc(O)c6c5C3(CCN4CC3CC3)[C@@H](O6)C2=O)cc1` (stereo not given in full): the Selectivity ratio was determined as 1.5.

Tested on in another test: not listed separately
The test can be described thus: Relative affinity for delta and kappa receptors. The procedure, abridged: as §2
For the compound `COc1cccc(/C=C2/C[C@@]3(O)C4Cc5ccc(O)c6c5C3(CCN4CC3CC3)[C@@H](O6)C2=O)c1` (stereo not given in full), the Selectivity ratio was found to be 18.
On the same count and under the same terms, as for `COC(=O)c1ccc(/C=C2/C[C@@]3(O)C4Cc5ccc(O)c6c5C3(CCN4CC3CC3)[C@@H](O6)C2=O)cc1` (stereo not given in full), the figure is 14.6; as for `O=C1/C(=C\c2cccc([N+](=O)[O-])c2)C[C@@]2(O)C3Cc4ccc(O)c5c4C2(CCN3CC2CC2)[C@H]1O5` (stereo not given in full), 5.2; as for `O=C1/C(=C\c2cccc(F)c2)C[C@@]2(O)C3Cc4ccc(O)c5c4C2(CCN3CC2CC2)[C@H]1O5` (stereo not given in full), 12.9.
In the case of `Cc1ccc(/C=C2/C[C@@]3(O)C4Cc5ccc(O)c6c5C3(CCN4CC3CC3)[C@@H](O6)C2=O)cc1` (stereo not given in full), the Selectivity ratio was 9.1.
On the same count and under the same terms, next, `O=C1/C(=C\c2ccc([N+](=O)[O-])cc2)C[C@@]2(O)C3Cc4ccc(O)c5c4C2(CCN3CC2CC2)[C@H]1O5` (stereo not given in full): 1.9.
On the same count and under the same terms, as for `COc1ccc(/C=C2/C[C@@]3(O)C4Cc5ccc(O)c6c5C3(CCN4CC3CC3)[C@@H](O6)C2=O)cc1` (stereo not given in full), the figure is 5.5.

(Values after ChEMBL document CHEMBL1131147, “7-Arylidenenaltrexones as selective delta1 opioid receptor antagonists” (J Med Chem, 1998).)
